This note sets out measurements from ChEMBL document CHEMBL1250490, “Synthesis, characterization, antiamoebic activity and cytotoxicity of novel series of pyrazoline derivatives bearing quinoline tail” (Eur J Med Chem, 2010).

The experiment relates to MCF7. Kind of experiment: Cytotoxicity against human MCF7 cells after 48 hrs by MTT assay. It is filed as cell-based. As to conditions: MCF7, 48 h. The method in brief:
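MCF-7 cells were kept as monolayers in DMEM with 10% fetal calf serum and penicillin. They were plated at 1.2×10⁴ cells/well and grown 48 h before dosing. Compounds were dissolved as 20% DMSO stocks and diluted in complete medium. After 48 h exposure, MTT was added for 4 h at 37 °C and dissolved in DMSO. Absorbance was read at 570 nm (reference 655 nm); viability is relative to untreated cells. Triplicate, repeated thrice.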
A general note: Tetrazolium dyes change colour on reduction, which living cells bring about.

SMILES strings stand for the structures.

Usually IC50 stands for the point on the concentration scale where inhibition reaches its midpoint.

Regarding `Cc1ncc([N+](=O)[O-])n1CCO` [METRONIDAZOLE], the IC50 was > 100 µM.
